Assay results pooled from the literature.
Compare with care: the assays were run in different laboratories.
Cell line: HOP-62
Effect on: cell growth or viability

`COc1cccc2c1C(=O)c1c(O)c3c(c(O)c1C2=O)C[C@@](O)(C(=O)CO)C[C@@H]3O[C@H]1C[C@H](N)[C@H](O)[C@H](C)O1` has an inhibition of 98.9% (SRB; 10 µg/mL, 48 h).
For `CCCCc1n(Cc2ccc3ccccc3n2)cc[n+]1Cc1ccc2ccccc2n1`, the TGI was 12 µM (SRB).
`O=C1Nc2ccccc2C1=NNc1nnc2n1N=C(c1ccccc1)CS2` gave an inhibition of 54% (SRB; 10 µM).
`CCCc1n(Cc2ccc3ccccc3n2)cc[n+]1Cc1ccc2ccccc2n1` gave a TGI of 19.4 µM (SRB).
`COc1ccc(-c2ccc(-c3ccc(C(=N)N)nc3)s2)cc1` has a GI50 of 1.8 µM (SRB).
For `O=C1NC(=NCc2cccs2)S/C1=C\c1ccc2ncccc2c1`, the IC50 was over 10 µM.
`COc1cccc(Oc2ccccc2NC(=O)CNC(=O)c2cccc3ccccc23)c1` gave a GI50 of 0.302 µM (SRB; 48 h).
The GI50 of `COc1ccc(C(=O)/C=C/c2c(F)cccc2Cl)cc1S(N)(=O)=O` is reported as 3 µM (SRB; 48 h).
`c1ccc2cc(Cn3cc[n+](Cc4ccc5ccccc5c4)c3)ccc2c1` has a TGI of 17 µM (SRB).
`COc1ccc(C(=O)/C=C/c2cccc3ccccc23)cc1S(N)(=O)=O` gave an inhibition of 82% (SRB; 10 µM).
`O=C1NCCc2[nH]c(-c3ccncc3)cc21` has an IC50 of 9.94 µM.
The GI50 of `COc1ccc(-c2ccc(-c3ccc(C(=N)N)nc3)s2)cc1Cl` is reported as 1.9 µM (SRB).
